In ChEMBL document CHEMBL1142684, “Application of a flexible synthesis of (5R)-thiolactomycin to develop new inhibitors of type I fatty acid synthase” (J Med Chem, 2005):
pIC50: −log10 of the molar value. Converted amounts (≈) assume the structure as drawn.

Legend:
MCF7 [1] = experiment: Inhibitory concentration against MCF-7 breast cancer cells in XTT assay (non radioactive assay); format: functional, cell-based, Homo sapiens
How it was run: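 MCF-7 human breast cancer cells, cytotoxicity measured by XTT cell proliferation assay (nonradioactive). The procedure was adapted from the kit instructions. IC50 is the average of duplicate runs.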

MCF7 [2] = experiment: Inhibitory concentration against fatty acid synthesis in MCF-7 breast cancer cells; format: functional, cell-based, Homo sapiens
Fatty acid synthase = Fatty acid synthase (Homo sapiens, UniProt P49327); experiment: Inhibitory concentration against purified human fatty acid synthase activity in ZR-75-1 breast cancer cells
Sequence of Fatty acid synthase (P49327 whole entry): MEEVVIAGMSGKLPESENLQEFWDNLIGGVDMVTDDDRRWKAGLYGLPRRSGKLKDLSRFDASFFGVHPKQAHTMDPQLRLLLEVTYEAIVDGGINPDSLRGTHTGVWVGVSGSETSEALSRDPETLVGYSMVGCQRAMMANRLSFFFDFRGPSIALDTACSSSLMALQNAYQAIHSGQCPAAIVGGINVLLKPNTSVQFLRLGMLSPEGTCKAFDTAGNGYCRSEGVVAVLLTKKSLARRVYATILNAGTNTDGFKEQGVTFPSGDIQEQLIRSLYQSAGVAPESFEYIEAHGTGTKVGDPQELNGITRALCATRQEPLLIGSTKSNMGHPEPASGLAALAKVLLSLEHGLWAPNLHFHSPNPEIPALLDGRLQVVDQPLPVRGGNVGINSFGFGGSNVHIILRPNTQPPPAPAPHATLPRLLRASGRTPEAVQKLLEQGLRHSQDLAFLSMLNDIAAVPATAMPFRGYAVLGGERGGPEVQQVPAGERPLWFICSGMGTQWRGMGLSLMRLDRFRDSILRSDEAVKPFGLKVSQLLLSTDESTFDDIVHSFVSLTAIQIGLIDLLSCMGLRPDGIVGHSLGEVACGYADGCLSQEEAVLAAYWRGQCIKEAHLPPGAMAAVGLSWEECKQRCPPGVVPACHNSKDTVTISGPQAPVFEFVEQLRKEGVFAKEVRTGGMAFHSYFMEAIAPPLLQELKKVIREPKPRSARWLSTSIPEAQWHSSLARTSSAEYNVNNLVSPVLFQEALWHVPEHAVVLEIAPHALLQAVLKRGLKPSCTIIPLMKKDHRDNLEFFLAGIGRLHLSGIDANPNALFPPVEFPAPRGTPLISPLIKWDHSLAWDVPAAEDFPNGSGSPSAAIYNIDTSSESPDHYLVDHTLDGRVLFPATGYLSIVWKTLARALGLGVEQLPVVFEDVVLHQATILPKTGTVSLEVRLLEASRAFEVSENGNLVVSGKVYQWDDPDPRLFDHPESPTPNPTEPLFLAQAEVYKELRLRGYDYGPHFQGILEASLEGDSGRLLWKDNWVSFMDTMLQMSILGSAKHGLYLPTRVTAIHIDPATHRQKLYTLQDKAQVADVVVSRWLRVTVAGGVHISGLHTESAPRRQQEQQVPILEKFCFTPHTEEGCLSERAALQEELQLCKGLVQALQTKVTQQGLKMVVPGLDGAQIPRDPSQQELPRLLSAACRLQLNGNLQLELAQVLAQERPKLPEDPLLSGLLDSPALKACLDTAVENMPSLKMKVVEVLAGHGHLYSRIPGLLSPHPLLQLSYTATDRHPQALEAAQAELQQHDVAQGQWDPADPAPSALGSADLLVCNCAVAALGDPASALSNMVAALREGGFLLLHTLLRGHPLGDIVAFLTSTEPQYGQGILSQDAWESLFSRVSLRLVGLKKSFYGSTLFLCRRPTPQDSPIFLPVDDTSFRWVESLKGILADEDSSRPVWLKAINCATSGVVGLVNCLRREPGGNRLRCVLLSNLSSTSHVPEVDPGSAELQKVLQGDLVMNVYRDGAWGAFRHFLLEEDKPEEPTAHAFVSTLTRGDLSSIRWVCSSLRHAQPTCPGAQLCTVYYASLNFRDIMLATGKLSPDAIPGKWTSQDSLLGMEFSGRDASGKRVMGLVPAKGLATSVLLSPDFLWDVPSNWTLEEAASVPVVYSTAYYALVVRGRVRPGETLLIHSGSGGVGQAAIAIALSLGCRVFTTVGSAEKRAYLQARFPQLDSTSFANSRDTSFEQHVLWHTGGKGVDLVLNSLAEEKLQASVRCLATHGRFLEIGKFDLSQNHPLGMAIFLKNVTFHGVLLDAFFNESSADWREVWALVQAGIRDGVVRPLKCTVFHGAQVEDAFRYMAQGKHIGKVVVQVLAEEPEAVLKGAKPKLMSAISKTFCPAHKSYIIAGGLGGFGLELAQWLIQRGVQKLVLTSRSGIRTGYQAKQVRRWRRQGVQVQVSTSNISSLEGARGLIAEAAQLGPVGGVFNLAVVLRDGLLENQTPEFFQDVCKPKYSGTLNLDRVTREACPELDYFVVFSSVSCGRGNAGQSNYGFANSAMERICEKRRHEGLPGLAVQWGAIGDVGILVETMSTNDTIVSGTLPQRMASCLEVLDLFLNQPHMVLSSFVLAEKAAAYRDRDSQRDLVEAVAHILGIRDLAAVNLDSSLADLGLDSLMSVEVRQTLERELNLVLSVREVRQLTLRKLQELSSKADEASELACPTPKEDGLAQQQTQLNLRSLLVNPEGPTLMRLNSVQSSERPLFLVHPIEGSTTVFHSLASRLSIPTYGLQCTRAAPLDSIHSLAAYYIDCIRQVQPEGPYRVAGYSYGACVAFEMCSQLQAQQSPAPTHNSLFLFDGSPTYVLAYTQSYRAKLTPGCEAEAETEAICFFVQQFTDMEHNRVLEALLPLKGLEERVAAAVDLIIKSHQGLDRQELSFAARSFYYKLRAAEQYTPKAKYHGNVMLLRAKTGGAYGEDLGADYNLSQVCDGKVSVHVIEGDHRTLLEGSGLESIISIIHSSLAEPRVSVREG
How it was run: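 FAS purified from ZR-75-1 human breast cancer cells (2 µg per well). Overall reaction read at 37 °C as malonyl-CoA-dependent NADPH oxidation at 340 nm, every 10 s for 5 min. Average of duplicate runs; neg means IC50 > 50 µg/mL.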

Mus musculus = experiment: Maximum amount of weight loss in Balb/C mice after 7 days of 60 mg/kg intraperitoneal administration; format: functional
How it was run: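 Balb/C mice were given a single ip dose of 60 mg/kg in 100 µL DMSO (stock 10 mg/mL in DMSO), or vehicle alone. Mice were weighed daily until treated animals returned to pretreatment weight. The value is the maximum weight loss measured over 7 days.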

[3] = Homo sapiens, MCF7, read-out: IC50

SMILES	IC50 (MCF7 [1]; [3]) [µg/mL]	IC50 (MCF7 [2]; [3]) [µg/mL]	pIC50 (Fatty acid synthase)	Weight loss (Mus musculus; 60 mg/kg) [%]	Weight loss (Mus musculus) [%]	IC50 (MCF7 [2]; mcf7) [µg/mL]	IC50 (MCF7 [1]; mcf7) [µg/mL]
CCCCCCCC[C@@]1(C)SC(O)=C(C(C)O)C1=O (stereo in doubt; 29)	23.9 (≈ 83.4 µM)	17.6 (≈ 61.4 µM)	4.70	3.5			
C=C/C(C)=C/[C@@]1(C)SC(=O)C=C1O	> 80		4.37		7.8		
C/C=C/C(C)=C/[C@@]1(C)SC(O)=CC1=O	> 80	17.3 (≈ 82.3 µM)	< 3.62		4.1		
COC1=CC(=O)S[C@]1(C)Cc1ccccc1		> 50	< 3.67				
C=CCOC1=C(C)C(=O)S[C@]1(C)CCCCCCCC	34.7 (≈ 117 µM)	> 50	< 3.77				
C#CCOC1=CC(=O)S[C@]1(C)CCCCCC	8.9 (≈ 35.3 µM)	21.9 (≈ 86.8 µM)	< 3.70				
C=CCOC(=O)OC1=CC(=O)S[C@]1(C)CCCCCCCC	37.3 (≈ 114 µM)	14.2 (≈ 43.5 µM)	4.68		3.4		
CCCCCCCC[C@@]1(C)SC(=O)C=C1OCC(=O)O		13.8 (≈ 45.9 µM)	< 3.78				
C=CCC1=C(O)S[C@](C)(CCCCCCCC)C1=O	44.4 (≈ 157 µM)	34.8 (≈ 123 µM)	5.00				
CCCCCC[C@@]1(C)SC(=O)C=C1OCC(=O)NCC(=O)OC	40.5 (≈ 118 µM)	9.8 (≈ 28.5 µM)	< 3.84				
CCCCCCCC[C@@]1(C)SC(=O)C=C1OC(=O)CC	26.8 (≈ 89.8 µM)	22.6 (≈ 75.7 µM)	< 3.78				
CCCCCCCC[C@@]1(C)SC(=O)C=C1OCC(=O)OCC	35.3 (≈ 107 µM)	10.8 (≈ 32.9 µM)	< 3.82		2.7		
CCCC/C=C/C=C/[C@@]1(C)SC(O)=CC1=O	60 (≈ 252 µM)	22.6 (≈ 94.8 µM)	4.44		11		
CCCCCC[C@@]1(C)SC(=O)C=C1OCC(=O)NCCCBr	21 (≈ 53.5 µM)	6.7 (≈ 17.1 µM)	< 3.89				
C=C/C(C)=C/[C@@]1(C)SC(=O)C(C)=C1O (stereo in doubt; form 2) [THIOLACTOMYCIN]			3.85		2.6	41.8 (≈ 199 µM)	
CCCCCCCC[C@@]1(C)SC(=O)C=C1OC(=O)OC	21.6 (≈ 71.9 µM)	10.7 (≈ 35.6 µM)	5.16		6.1		
CCCCCCCC[C@@]1(C)SC(O)=C(C(C)=O)C1=O	12.5 (≈ 43.9 µM)	12 (≈ 42.2 µM)	< 3.75		8.2		
CCCCCC[C@@]1(C)SC(=O)C=C1OC	9.4 (≈ 41.2 µM)	14 (≈ 61.3 µM)	< 3.66				
CCCCCCCC[C@@]1(C)SC(O)=C(C(C)O)C1=O (stereo in doubt; 30)			4.94	0.2		21.7 (≈ 75.8 µM)	21 (≈ 73.3 µM)
C=CCC1(CC=C)C(=O)S[C@](C)(CCCCCCCC)C1=O	40.5 (≈ 126 µM)	> 50	< 3.81				

SMILES	IC50 (MCF7 [1]; [3]) [µg/mL]	IC50 (MCF7 [2]; [3]) [µg/mL]	pIC50 (Fatty acid synthase)	Weight loss (Mus musculus; 60 mg/kg) [%]	Weight loss (Mus musculus) [%]	IC50 (MCF7 [2]; mcf7) [µg/mL]	IC50 (MCF7 [1]; mcf7) [µg/mL]
CCCCCCCC[C@@]1(C)SC(=O)C=C1OC(=O)OCC	15.1 (≈ 48 µM)	14.5 (≈ 46.1 µM)	4.83		7.1		
CCCCCC[C@@]1(C)SC(O)=CC1=O	> 80	16.5 (≈ 77 µM)	< 3.63				
CCCCCCCC[C@@]1(C)SC(O)=C(C)C1=O	48 (≈ 187 µM)	16.5 (≈ 64.3 µM)	3.72		0		
C=CCC1(C)C(=O)S[C@](C)(CCCCCCCC)C1=O (some centres undefined)	40.5 (≈ 137 µM)	> 50	< 3.77				
C=CCOC1=CC(=O)S[C@]1(C)CCCCCCCC	14.5 (≈ 51.3 µM)	> 50	< 3.75				
CCCCCCCC[C@@]1(C)SC(O)=C(C(=O)OC)C1=O	47.2 (≈ 157 µM)	18.7 (≈ 62.2 µM)	< 3.78				
C=CCOC1=CC(=O)S[C@]1(C)CCCCCC	9 (≈ 35.4 µM)	> 50	< 3.71				
C=C/C(C)=C/[C@@]1(C)SC(=O)C(C)=C1O (stereo in doubt; form 1) [THIOLACTOMYCIN]	> 80	38.4 (≈ 183 µM)	4.00				
CCCCCCCC[C@@]1(C)SC(=O)C=C1OC	16.4 (≈ 64 µM)	> 50	< 3.71				
CCCCCCCC[C@@]1(C)SC(O)=C(C(=O)C(F)(F)F)C1=O	18.4 (≈ 54.4 µM)	14.7 (≈ 43.4 µM)	3.92				
CCCCCCCC[C@@]1(C)SC(=O)C=C1OCCCCCl	35.3 (≈ 106 µM)	> 50	< 3.82				
CCCCCC[C@@]1(C)SC(=O)C=C1OCC(=O)NCC(=O)O		6.6 (≈ 20 µM)	< 3.82		3.5		
CC/C=C/C=C/[C@@]1(C)SC(O)=CC1=O	> 80	16.9 (≈ 80.4 µM)	< 3.62		3.2		
CCCCCC[C@@]1(C)SC(=O)C=C1OCC(=O)OCC	39.6 (≈ 132 µM)	14.2 (≈ 47.3 µM)	< 3.78				
CCCCCCCC[C@@]1(C)SC(O)=CC1=O	17.6 (≈ 72.6 µM)	12.6 (≈ 52 µM)	4.78		2		
CCCCCC[C@@]1(C)SC(=O)C=C1OCCCCCl	20.8 (≈ 68.2 µM)	8.6 (≈ 28.2 µM)	< 3.79				
C[C@]1(Cc2ccccc2)SC(O)=CC1=O	> 80	> 50	< 3.64		1.6		
CCCCCCCC[C@@]1(C)SC(=O)C(C)=C1OC	17.3 (≈ 64 µM)	> 50	< 3.73				
C=CCNC(=O)COC1=CC(=O)S[C@]1(C)CCCCCCCC	12.1 (≈ 35.6 µM)	> 50	< 3.83		2.4		
